ChEMBL document CHEMBL1944582, “Pyrazolopyridine Inhibitors of B-Raf(V600E). Part 1: The Development of Selective, Orally Bioavailable, and Efficacious Inhibitors” (ACS Med Chem Lett, 2011)
≈ marks a conversion by molar mass, not a printed value.

Test system: not listed separately
Test: Aqueous solubility of the compound in phosphate buffer at pH 6.5 after 24 hrs by HPLC analysis
Type: physicochemical
Details: not given

SMILES | solubility at 24 h
CCCS(=O)(=O)Nc1ccc(F)c(C(=O)Nc2cnc3[nH]nc(C)c3c2)c1F | 380 µg/mL (≈ 928 µM)
CCCS(=O)(=O)Nc1ccc(F)c(C(=O)Nc2cnc3[nH]nc(N(C)C)c3c2)c1F | 290 µg/mL (≈ 661 µM)

Test system: not listed separately
Test: AUC in CD-1 mouse at 30 mg/kg, po
Type: ADME, organism-based
Parameters: dose 30 mg/kg, route oral
Details: plasma
Procedure, shortened: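 Single oral dose given to mice as a solution in 40% PEG400/10% ethanol/50% water, at 30 mg/kg or 100 mg/kg. Exposure is reported as AUC in μg h/mL.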

SMILES | AUC
CCCS(=O)(=O)Nc1ccc(F)c(C(=O)Nc2cnc3[nH]nc(C)c3c2)c1F | 18300 ng·h/mL
CCCS(=O)(=O)Nc1ccc(F)c(C(=O)Nc2cnc3[nH]nc(N(C)C)c3c2)c1F | 1090 ng·h/mL

Target: T1, Serine/threonine-protein kinase B-raf (Homo sapiens, UniProt P15056, V600E)
T1 sequence (P15056 2-766 V600E limits assumed): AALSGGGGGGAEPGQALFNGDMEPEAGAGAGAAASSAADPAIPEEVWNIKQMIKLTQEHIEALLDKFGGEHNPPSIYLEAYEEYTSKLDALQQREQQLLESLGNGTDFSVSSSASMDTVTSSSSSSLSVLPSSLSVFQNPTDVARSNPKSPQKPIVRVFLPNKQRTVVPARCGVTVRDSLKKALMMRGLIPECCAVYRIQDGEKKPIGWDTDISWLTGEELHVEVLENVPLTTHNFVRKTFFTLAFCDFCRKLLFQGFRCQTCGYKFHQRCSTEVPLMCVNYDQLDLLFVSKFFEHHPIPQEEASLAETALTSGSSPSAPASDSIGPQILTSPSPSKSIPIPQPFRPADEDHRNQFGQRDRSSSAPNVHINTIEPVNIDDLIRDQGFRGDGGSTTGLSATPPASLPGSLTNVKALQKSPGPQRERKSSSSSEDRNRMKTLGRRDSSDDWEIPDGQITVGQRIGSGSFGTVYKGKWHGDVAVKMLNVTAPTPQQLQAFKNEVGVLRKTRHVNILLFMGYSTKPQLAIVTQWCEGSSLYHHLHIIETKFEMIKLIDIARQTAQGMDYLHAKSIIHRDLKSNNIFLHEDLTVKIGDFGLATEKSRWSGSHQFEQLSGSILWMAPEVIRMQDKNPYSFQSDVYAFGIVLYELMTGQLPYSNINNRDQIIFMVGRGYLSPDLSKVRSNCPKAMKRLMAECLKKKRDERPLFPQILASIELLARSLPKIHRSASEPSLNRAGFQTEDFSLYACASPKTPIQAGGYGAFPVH
Test: Inhibition of B-Raf V600E mutant-mediated Erk phosphorylation in human A375 cells after 1 hr by fluorescence analysis
Type: cell-based, A-375
Details: not given
Procedure, shortened: (§1)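 Cells were not stimulated, and inhibition was read against their basal ERK phosphorylation. This was the mechanistic cellular assay, run in both Malme-3M and A375 lines.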

SMILES | IC50
CCCS(=O)(=O)Nc1ccc(F)c(C(=O)Nc2cnc3[nH]nc(C)c3c2)c1F | 830 nM
CCCS(=O)(=O)Nc1ccc(F)c(C(=O)Nc2cccnc2)c1F | > 3000 nM
CCCS(=O)(=O)Nc1ccc(F)c(C(=O)Nc2ccc(N)nc2)c1F | > 3000 nM
CCCS(=O)(=O)Nc1ccc(F)c(C(=O)Nc2cnc(N)c(Br)c2)c1F | 1200 nM
CCCS(=O)(=O)Nc1ccc(F)c(C(=O)Nc2cnc3[nH]cnc3c2)c1F | > 3000 nM
CCCS(=O)(=O)Nc1ccc(F)c(C(=O)Nc2cnc3[nH]nc(N(C)C)c3c2)c1F | 650 nM

Test system: COLO 205
Test: Cytotoxicity against human COLO205 cells after 4 days by CellTiter-Glo assay
Type: functional, cell-based
Details: COLO 205, 96 h

SMILES | EC50
CCCS(=O)(=O)Nc1ccc(F)c(C(=O)c2c[nH]c3ncc(-c4ccc(Cl)cc4)cc23)c1F [VEMURAFENIB] | 240 nM

Test system: not listed separately
Test: Plasma protein binding in CD-1 mouse
Type: ADME, cell-free
Details: read-out: PPB (converted)

SMILES | fraction unbound
CCCS(=O)(=O)Nc1ccc(F)c(C(=O)Nc2cnc3[nH]nc(C)c3c2)c1F | 0.101
CCCS(=O)(=O)Nc1ccc(F)c(C(=O)Nc2cnc3[nH]nc(N(C)C)c3c2)c1F | 0.092

Target: T1, Serine/threonine-protein kinase B-raf
Test: Inhibition of full length human B-Raf V600E mutant expressed in baculovirus infected insect cells assessed as [gamma-33P]incorporation into MEK after 60 mins by scintillation counting
Details: not given

SMILES | IC50
CCCS(=O)(=O)Nc1ccc(F)c(C(=O)Nc2cnc3[nH]nc(C)c3c2)c1F | 12 nM
CCCS(=O)(=O)Nc1ccc(F)c(C(=O)Nc2cccnc2)c1F | 3900 nM
CCCS(=O)(=O)Nc1ccc(F)c(C(=O)Nc2ccc(N)nc2)c1F | 920 nM
CCCS(=O)(=O)Nc1ccc(F)c(C(=O)Nc2cnc3[nH]cnc3c2)c1F | 61 nM
CCCS(=O)(=O)Nc1ccc(F)c(C(=O)Nc2cnc3[nH]nc(N(C)C)c3c2)c1F | 8.2 nM

Test system: not listed separately
Test: Aqueous solubility of the compound in phosphate buffer at pH 7.4 after 24 hrs by HPLC analysis
Type: physicochemical
Details: not given

SMILES | solubility at 24 h
CCCS(=O)(=O)Nc1ccc(F)c(C(=O)Nc2cnc3[nH]nc(C)c3c2)c1F | 740 µg/mL (≈ 1810 µM)
CCCS(=O)(=O)Nc1ccc(F)c(C(=O)Nc2cnc3[nH]nc(N(C)C)c3c2)c1F | 450 µg/mL (≈ 1030 µM)

Target: T1, Serine/threonine-protein kinase B-raf
Test: Inhibition of B-Raf V600E mutant-mediated Erk phosphorylation in human MALME-3M cells after 1 hr by fluorescence analysis
Type: cell-based
Details: not given
Procedure, shortened: as §1

SMILES | IC50
CCCS(=O)(=O)Nc1ccc(F)c(C(=O)Nc2cnc3[nH]nc(C)c3c2)c1F | 86 nM
CCCS(=O)(=O)Nc1ccc(F)c(C(=O)Nc2cccnc2)c1F | 6700 nM
CCCS(=O)(=O)Nc1ccc(F)c(C(=O)Nc2ccc(N)nc2)c1F | 2400 nM
CCCS(=O)(=O)Nc1ccc(F)c(C(=O)Nc2cnc(N)c(Br)c2)c1F | 310 nM
CCCS(=O)(=O)Nc1ccc(F)c(C(=O)Nc2cnc3[nH]cnc3c2)c1F | 2400 nM
CCCS(=O)(=O)Nc1ccc(F)c(C(=O)Nc2cnc3[nH]nc(N(C)C)c3c2)c1F | 40 nM
